SKKanGAS inh: SKKanGAS growth inhibition | AID 1662 | inhibition, % at 7.5 µM | S. pyogenes SKKanGAS, kanamycin growth, BacTiter-Glo, 6 h | hit rate 1.3% among 300,000;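 active = mean replicate score, as percent of positive control median, at least 50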;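 also: strain carries kanamycin resistance gene driven by streptokinase promoter and grows in 40 µg/ml kanamycin; loss of luminescence reflects streptokinase promoter inhibition or plain growth inhibition; 0% = median of DMSO wells and 100% = positive control at its reference dose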
Ins promoter up: MIN6 insulin promoter up-regulation. MIN6 insulin promoter-GFP reporter, high-content imaging; stronger effect = higher value. z-score at 5 µM. hit rate 0.3% among 190,000;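 active = z-score above 3 at 5 µM with at least 500 cells counted in the well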
Cl transport mod: modulators of human KCC2 chloride dependent transport | hit rate 2.2% among 190,000 | B-score of Tl+ flux slope (higher = more flux/activation; lower = inhibition) at 10 µM | Q9H2X9 | KCC2 cells, thallium flux FluoZin-2 fluorescence;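 active = thallium flux slope and its plate-corrected score both differing from the plate sample mean at a set confidence after two filtering rounds, in either direction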;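 also: slope of fluorescence scaled to starting intensity during 10 to 20 s after thallium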
WT yeast gro inh: growth inhibition of WT yeast, mitochondrial fusion screen | inhibition, % at 10 µM | AID 1362 | hit rate 2.1% among 190,000 | mitochondrial fusion phenotypic screen, WT strain; in the data active = inhibition above about 58%; tested in S. cerevisiae
Autophagy mod: modulators of autophagy; MEF GFP-LC3 puncta imaging; test concentration mostly 10 µM; calls only at 10 µM (by protocol); hit rate 0.98% among 190,000;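 active = percentage of spot-positive cells more than 3 SD above its plate mean, without a fluorescence outlier flag or 80% toxicity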;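 also: spot-positive cell cutoff set from DMSO-treated cells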
Rad51 HR inh: blocks human Rad51 in homologous recombination | Q06609 | hRad51 DNA strand exchange, fluorescence dequenching | inhibition, % at 10 µM | hit rate 0.085% among 200,000 | AID 1385;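 active = inhibition above 40% at the single screening dose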;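 also: 0% = DMSO control wells and 100% = blanks with heterologous ssDNA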
Target sequence (Q06609 whole entry, looked up): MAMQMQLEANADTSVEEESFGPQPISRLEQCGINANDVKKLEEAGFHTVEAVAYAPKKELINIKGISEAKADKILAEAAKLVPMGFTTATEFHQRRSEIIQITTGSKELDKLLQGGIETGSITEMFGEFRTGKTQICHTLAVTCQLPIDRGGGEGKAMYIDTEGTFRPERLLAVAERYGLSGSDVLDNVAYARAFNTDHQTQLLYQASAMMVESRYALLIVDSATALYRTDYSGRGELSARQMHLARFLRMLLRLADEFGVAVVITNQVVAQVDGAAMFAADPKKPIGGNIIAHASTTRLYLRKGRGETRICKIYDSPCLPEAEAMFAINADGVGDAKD
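Material: Human Rad51 nucleoprotein filaments preassembled on unlabelled ssDNA | Also added: Labelled 47-mer dsDNA for strand exchange | Dosing: Single dose, 10 µM final compound | Schedule: 30-min compound preincubation and 15-min exchange, both room temperature | Technique: Fluorescence dequenching at 485/520 nm | Measure: Percent inhibition relative to plate controls and blanks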
An asterisk follows results filed as active; i = inactive; ? = inconclusive; · = not tested or not shown; + = active, no number. Most compounds without a hit are left out; they make up all but 4.2% or so of the library.

SMILES | SKKanGAS inh | Ins promoter up | Cl transport mod | WT yeast gro inh | Autophagy mod | Rad51 HR inh
COc1ccc(C2(O)CCN(Cc3nnnn3Cc3ccc(C)cc3)CC2)cc1 | -1 | -0.19 | -0.37 | 9 | + | -3
COc1ccc(/C=N/OCC(=O)N=Nc2c(O)[nH]c3ccc(Br)cc23)cc1OC | 15 | -0.2 | -0.72 | 21 | i | 2
CCc1sc(C(=O)Nc2nccs2)cc1C | 59* | · | · | · | · | ·
N#Cc1c(N)n(CCNC(=O)c2ccc(Cl)cc2)c2nc3ccccc3nc12 | 3 | 0.25 | -0.046 | -3 | i | -5
C=CCn1c(=O)c(C(=O)NCc2ccccc2)c(O)c2ccccc21 | 55* | · | · | · | · | ·
CCS(=O)(=O)c1ccc(N=Nc2ccc(O)c3ncccc23)c(OC)c1 | 19 | ? | 0.02 | 10 | i | 0
O=C(O)C1CCCCC1C(=O)Nc1ccc(F)c(F)c1 (stereo not drawn) | 20 | -0.02 | 1.3 | 1 | i | 13
Cc1ccc(S(=O)(=O)N2CCN(c3ccnc4cc(Cl)ccc34)CC2)cc1C | 23 | -1.4 | 0.33 | 69* | i | 11
CC(=O)Nc1nc(-c2ccc([N+](=O)[O-])cc2)cs1 | -7 | -0.32 | 0.36 | 9 | i | -5
CC(=O)c1sc(N/N=C\c2c(O)ccc3ccccc23)nc1C | 50* | · | · | · | · | ·
C=CCc1cccc(/C=N/NC(=O)CNc2cccc3ccccc23)c1O | 8 | · | 0.94 | 62* | i | 11
O=S(=O)(c1ccc(Cl)c(Cl)c1)c1snnc1-c1ccccc1 | 29 | 0.77 | -0.55 | 84* | i | 7
COc1cc(C(=O)Nc2ccc(Nc3ccccc3)cc2)cc(OC)c1OC | 4 | · | · | · | · | ·
CC1CCCN(S(=O)(=O)c2ccc(C(=O)Nc3nnc(C4=COCCO4)o3)cc2)C1 (stereo not drawn) | 66* | · | · | · | · | ·
CCOc1ccc(CSCCNC(=S)Nc2ccccc2)cc1 | -9 | -0.33 | 0.02 | 71* | i | -8
Cc1cc(OCC(=O)Nc2ccncc2)cc(C)c1Br | -2 | 0.24 | -0.31 | 74* | i | 5
O=C1c2ccccc2C(=O)N1CCN1CCCCC1 | 1 | 0.92 | 0.41 | 66* | i | ·
Cn1nc(-c2ccc(Cl)cc2)c2cc(C(=O)NCC3CCCO3)sc21 (stereo not drawn) | -5 | 0.38 | -1.1 | -3 | i | 6
CC(C)C(NC(=O)C(NC(=O)C1OC2OC(C)(C)OC2C2OC(C)(C)OC12)C(C)C)C(=O)O (stereo not drawn) | -13 | 0.39 | -0.6 | -12 | i | 10
CC(OC(=O)c1cc(=O)[nH]c2ccccc12)C(=O)NCc1ccccc1 (stereo not drawn) | -13 | · | · | · | · | ·
CCCOc1cc(C)nc(-c2ccccc2O)n1 | -15 | 0.03 | -0.74 | 22 | i | 2
CN(C)CCNC(NC(=O)c1cccs1)C(Cl)(Cl)Cl (stereo not drawn) | 0 | -0.92 | -0.67 | 5 | i | -2
CN1C(=O)/C(=C/c2ccccc2Cl)Sc2ccc(C(=O)N3CCCC3)cc21 | 99* | · | · | · | · | ·
N#CCCN(C(=O)c1ccc2c(=O)n3c(nc2c1)CCCCC3)c1ccccc1 | -1 | · | · | · | · | ·
CCn1c(C)c(C(=O)O)c2cc(OC)c3ccccc3c21 | -3 | · | · | · | · | ·
SMILES | SKKanGAS inh | Ins promoter up | Cl transport mod | WT yeast gro inh | Autophagy mod | Rad51 HR inh
CCOc1cc([N+](=O)[O-])cc(/C=N/NC(=O)c2c(-c3ccccc3)noc2C)c1O | 92* | · | · | · | · | ·
O=C(Cn1c2ccccc2c(=O)c2ccccc21)N/N=C/c1ccc(N2CCCC2)c([N+](=O)[O-])c1 | -15 | 0.29 | -0.73 | 13 | i | 0
O=C(NC1CCN(Cc2ccc(Cl)cc2Cl)CC1)c1ccccc1 | 2 | · | · | · | · | ·
CN1CC(c2ccccc2)C2(SC(=S)N(Cc3ccco3)C2=O)C12C(=O)Nc1ccccc12 (stereo not drawn) | 13 | -0.2 | -0.57 | 80* | i | -1
O=C(Nc1nnc(C2=COCCO2)o1)c1ccc(Br)cc1 | 101* | · | · | · | · | ·
CCOC(=O)C1CCCN(C(=O)CS(=O)(=O)Cc2ccccc2)C1 (stereo not drawn) | 2 | 0.99 | 0.27 | 60* | i | ·
CC(C)NC(=O)C(c1ccc(F)cc1)N(Cc1ccco1)C(=O)CCC(=O)Nc1ccccn1 (stereo not drawn) | 0 | · | · | · | · | ·
COc1ccccc1-c1ccc(=O)n(CC(=O)NC2CCc3ccccc32)n1 (stereo not drawn) | -7 | 0.89 | · | -2 | i | 5
COc1ccc(C)cc1N(C(=O)c1ccc(F)cc1)c1nc2ccccc2s1 | 13 | -0.04 | 0.082 | 69* | i | 0
FC(F)(F)c1nc(N2CCCC2)ncc1-c1nnnn1-c1ccc(Cl)cc1 | 7 | ? | -1.8 | 59* | i | 0
CCOC(=O)c1c(C)nc2cc(C)cc(C)n12 | 2 | -0.64 | 0.08 | 10 | i | 4
COc1cc(OC)c(OC)cc1/C=N/N(C)c1ccccc1 | -11 | -0.48 | -0.67 | 29 | i | -8
O=C(N/N=C/c1c[nH]c2ccccc12)c1ccn(Cc2ccc(Cl)cc2Cl)n1 | 55* | 0.09 | 0.41 | 39 | i | ·
CC(C)(C)c1ccc(-c2nnc(SCCC#N)n2C2CCCC2)cc1 | 33 | -1.4 | -1.3 | 66* | i | 6
Cc1ccc(CN2CCN(Cc3cn[nH]c3-c3cccc(F)c3)CC2CCO)o1 (stereo not drawn) | -3 | 0.82 | · | 0 | i | 25
COc1ccc(NC(=S)NNC(=O)c2cccs2)cc1 | -4 | -0.01 | · | -2 | i | -34
Cc1ccc(O)c(C(=O)/C=C/c2ccc3c(c2)OCCCO3)c1 | -48 | 1.7 | 0.53 | 61* | i | -2
CCCCNS(=O)(=O)c1ccc(NC(=O)C(Sc2ccccc2)c2ccccc2)cc1 (stereo not drawn) | 24 | -0.21 | 0.78 | 17 | i | -9
CCOC(=O)c1cnn2c(C(F)(F)F)cc(-c3ccccc3)nc12 | -14 | · | 0.83 | 6 | i | 1
CC(=O)N(CCCNC(=O)c1ccccc1)C(=O)c1ccccc1 | -2 | · | · | · | · | ·
COc1cc(Cl)c(CN2CCCC(CO)(Cc3cccc(Cl)c3)C2)cc1OC (stereo not drawn) | 7 | · | · | · | · | ·
O=C(N/N=C/c1cccnc1)c1cc(-c2ccc(Cl)cc2)nc2ccccc12 | -1 | · | · | · | · | ·
CCSc1nc(O)cc(=O)[nH]1 | 1 | 0.1 | · | · | · | 17
O=C(NNC(=O)c1ccccc1OCc1ccccc1)c1ccccc1O | 35 | · | · | · | · | ·
N#Cc1nc(-c2ccc(OCc3ccccc3Cl)cc2)oc1NCCCn1ccnc1 | 74* | 0.74 | · | 1 | i | ·
S=C(NCCC1=CCCCC1)NCc1ccco1 | -17 | -4.5 | -1.2 | 69* | i | ·
Cc1oc(C(C)(C)C)cc1C(N)=O | 1 | 0.19 | 0.2 | · | · | -20
